Test [1] addresses Small conductance calcium-activated potassium channel protein 3 (Rattus norvegicus, UniProt P70605). Briefly: (§1) Inhibition of Wistar rat recombinant SK3 channel expressed in HEK293 cells by whole cell patch clamp technique. In kind it is cell-based. The method in brief:
(§2)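 Whole-cell patch clamp on HEK293 cells stably expressing rat SK3. Extracellular solution contains 4 mM K+. Pipette Ca2+ is buffered at 400 nM. Kd comes from single-concentration kinetics experiments (n = independent experiments), reported as mean ± SEM.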

The target of test [2] is T1, Small conductance calcium-activated potassium channel protein 3 (Homo sapiens, UniProt Q9UGI6). Briefly: Inhibition of human SK3 channel by inside-out patch clamp technique.
Test [3] concerns the target T1, Small conductance calcium-activated potassium channel protein 3. Put plainly: Inhibition of human SK3 channel expressed in HEK293 cells assessed as Ca2+ induced current after drug wash out by whole cell patch clamp technique in presence of bicuculline methobromide. It is filed as cell-based. Summed up: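 Whole-cell SK3 current is measured every 5 s at 0 mV from voltage ramps (-120 to +30 mV). Pipette Ca2+ is buffered at 400 nM. Inhibition is followed to steady state (about 5 min) and then washed out. Bicuculline methobromide (100 µM) is applied for 20 s during the wash. Kd is fitted from the kinetics.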

The target is the same in test [4]. Briefly: Inhibition of wild type human SK3 channel expressed in HEK293 cells assessed as Ca2+ sensitivity by inside-out patch clamp technique. In kind it is cell-based. Summed up: (§3)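 Inside-out patches from HEK293 cells transiently transfected (lipofectamine) with hSK3 or hSK3(Q493A;D495A), recorded 2-4 days after transfection. Patches are exposed to a series of Ca2+-buffered solutions. Currents are normalized to the current induced by 10 µM Ca2+, and Hill fits give EC50(Ca2+) and nH. Mean ± SEM.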

In test [5] the target is Small conductance calcium-activated potassium channel protein 1 (Homo sapiens, UniProt Q92952). Put plainly: Inhibition of human SK1 channel by inside-out patch clamp technique.
For test [6], the target named is Small conductance calcium-activated potassium channel protein 2 (Homo sapiens, UniProt Q9H2S1). Put plainly: Inhibition of human SK2 channel by inside-out patch clamp technique.
The target of test [7] is Small conductance calcium-activated potassium channel protein 3 (Rattus norvegicus) (UniProt P70605). Described as §1. In kind it is cell-based. The method in brief:
as §2

The target of test [8] is T1, Small conductance calcium-activated potassium channel protein 3. Briefly: Inhibition of wild type human SK3 channel expressed in HEK293 cells at 300 nM by whole cell assay. It is filed as cell-based.
For test [9] the target is unchanged. Briefly: Inhibition of wild type human SK3 channel expressed in HEK293 cells. In kind it is cell-based.
The nature of test [10]: Inhibition of human SK3 channel Q493A;D495A mutant expressed in HEK293 cells. It is filed as cell-based.
For a further test, the system named is HEK293. Put plainly: Inhibition of human SK3 channel Q493A;D495A mutant expressed in HEK293 cells at 300 nM by whole cell assay. In kind it is cell-based.
The nature of test [11]: Inhibition of human SK3 channel Q493A;D495A mutant expressed in HEK293 cells assessed as Ca2+ sensitivity by inside-out patch clamp technique. In kind it is cell-based. The method in brief:
as §3

Structures are written as SMILES. Calls of active or inactive are those of the source. No cut-off for these calls is given here.

T1 sequence (Q9UGI6 whole entry): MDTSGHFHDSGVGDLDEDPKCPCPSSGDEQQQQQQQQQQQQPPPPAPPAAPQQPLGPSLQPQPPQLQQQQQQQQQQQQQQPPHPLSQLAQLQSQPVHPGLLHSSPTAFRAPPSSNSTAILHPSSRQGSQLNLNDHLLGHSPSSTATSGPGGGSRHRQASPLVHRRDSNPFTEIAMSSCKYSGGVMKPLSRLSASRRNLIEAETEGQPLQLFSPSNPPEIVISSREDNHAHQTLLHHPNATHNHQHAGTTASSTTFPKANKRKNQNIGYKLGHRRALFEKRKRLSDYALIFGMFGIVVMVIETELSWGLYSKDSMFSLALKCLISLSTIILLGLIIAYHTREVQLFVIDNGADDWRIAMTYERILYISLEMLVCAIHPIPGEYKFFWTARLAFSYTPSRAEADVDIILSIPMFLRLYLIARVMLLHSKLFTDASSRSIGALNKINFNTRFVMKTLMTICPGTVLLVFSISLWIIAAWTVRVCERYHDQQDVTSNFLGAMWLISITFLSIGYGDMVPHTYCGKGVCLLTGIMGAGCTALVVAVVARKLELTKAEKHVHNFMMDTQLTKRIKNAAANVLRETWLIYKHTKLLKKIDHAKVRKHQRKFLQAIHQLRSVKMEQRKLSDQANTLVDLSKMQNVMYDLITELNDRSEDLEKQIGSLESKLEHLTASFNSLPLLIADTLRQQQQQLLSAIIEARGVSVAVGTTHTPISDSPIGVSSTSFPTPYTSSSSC
Sequence of Small conductance calcium-activated potassium channel protein 3 (Rattus norvegicus, UniProt P70605) (P70605 whole entry): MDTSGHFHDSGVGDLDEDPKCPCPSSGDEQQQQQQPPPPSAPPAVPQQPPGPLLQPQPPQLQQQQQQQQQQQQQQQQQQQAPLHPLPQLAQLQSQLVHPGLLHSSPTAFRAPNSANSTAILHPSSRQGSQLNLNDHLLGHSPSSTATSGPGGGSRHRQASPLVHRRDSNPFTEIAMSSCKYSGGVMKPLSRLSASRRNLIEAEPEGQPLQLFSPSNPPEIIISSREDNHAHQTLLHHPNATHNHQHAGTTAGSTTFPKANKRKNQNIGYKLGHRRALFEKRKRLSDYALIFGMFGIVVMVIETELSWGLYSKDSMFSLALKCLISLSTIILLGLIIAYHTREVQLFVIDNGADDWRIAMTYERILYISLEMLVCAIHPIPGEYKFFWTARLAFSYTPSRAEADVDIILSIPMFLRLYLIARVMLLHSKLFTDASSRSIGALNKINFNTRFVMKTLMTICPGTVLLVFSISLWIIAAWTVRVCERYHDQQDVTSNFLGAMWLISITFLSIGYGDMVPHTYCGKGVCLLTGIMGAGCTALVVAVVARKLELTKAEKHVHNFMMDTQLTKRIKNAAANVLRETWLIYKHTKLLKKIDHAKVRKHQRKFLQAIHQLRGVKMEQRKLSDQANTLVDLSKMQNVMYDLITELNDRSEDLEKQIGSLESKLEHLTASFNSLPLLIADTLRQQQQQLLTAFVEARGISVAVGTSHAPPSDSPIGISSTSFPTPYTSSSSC
Sequence of Small conductance calcium-activated potassium channel protein 3 (Rattus norvegicus) (P70605 whole entry): as above
Sequence of Small conductance calcium-activated potassium channel protein 1 (Q92952 whole entry): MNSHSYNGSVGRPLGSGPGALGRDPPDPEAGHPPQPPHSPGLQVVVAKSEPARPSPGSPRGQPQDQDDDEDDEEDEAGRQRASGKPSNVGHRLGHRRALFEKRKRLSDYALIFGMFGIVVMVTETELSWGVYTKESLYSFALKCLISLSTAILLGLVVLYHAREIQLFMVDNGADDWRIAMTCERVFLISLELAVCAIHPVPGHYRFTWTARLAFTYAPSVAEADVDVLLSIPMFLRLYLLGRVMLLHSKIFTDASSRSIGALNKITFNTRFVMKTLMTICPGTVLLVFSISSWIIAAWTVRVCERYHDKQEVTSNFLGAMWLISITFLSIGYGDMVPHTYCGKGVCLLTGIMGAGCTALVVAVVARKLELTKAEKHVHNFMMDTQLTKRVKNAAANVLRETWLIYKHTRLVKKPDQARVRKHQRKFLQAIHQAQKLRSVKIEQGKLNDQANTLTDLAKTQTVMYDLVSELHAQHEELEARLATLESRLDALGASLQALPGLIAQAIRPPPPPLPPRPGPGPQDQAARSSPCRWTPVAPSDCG
Sequence of Small conductance calcium-activated potassium channel protein 2 (Q9H2S1 whole entry): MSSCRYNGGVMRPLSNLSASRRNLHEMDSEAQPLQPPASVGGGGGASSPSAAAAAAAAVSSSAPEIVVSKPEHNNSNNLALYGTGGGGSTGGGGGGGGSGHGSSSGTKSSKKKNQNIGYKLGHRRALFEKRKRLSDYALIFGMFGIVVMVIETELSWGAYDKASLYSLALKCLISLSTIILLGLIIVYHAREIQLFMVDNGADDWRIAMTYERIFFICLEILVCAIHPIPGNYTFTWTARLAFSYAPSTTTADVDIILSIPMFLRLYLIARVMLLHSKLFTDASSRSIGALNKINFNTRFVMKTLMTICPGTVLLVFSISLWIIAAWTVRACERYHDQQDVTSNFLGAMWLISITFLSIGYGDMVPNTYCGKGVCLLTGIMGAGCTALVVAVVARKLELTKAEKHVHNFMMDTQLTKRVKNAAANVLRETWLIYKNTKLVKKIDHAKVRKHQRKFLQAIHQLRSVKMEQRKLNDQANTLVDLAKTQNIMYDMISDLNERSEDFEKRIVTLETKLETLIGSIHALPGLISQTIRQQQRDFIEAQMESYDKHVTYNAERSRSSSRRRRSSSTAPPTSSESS

Consider `Cc1cc(N)c2ccccc2[n+]1CCCCCCCCCC[n+]1c(C)cc(N)c2ccccc21` [DEQUALINIUM CHLORIDE], for which the Kd in test [1] came to 180 nM.

As for `c1ccc2c(c1)OCCC2Nc1nc2ccccc2[nH]1` (stereo not given), the Kd in [1] was > 10000 nM.

Consider `CC(=O)O[C@H]1C[C@@H]2CC[C@@H]3[C@H](CC[C@@]4(C)[C@H]3CC[C@H]([N+]3(C)CCCCC3)[C@@H]4OC(C)=O)[C@@]2(C)C[C@@H]1[N+]1(C)CCCCC1` [PENUCURONIUM], for which the Kd in [1] was 21000 nM.

Consider `Clc1ccc2c(c1)CCCC2Nc1nc2ccccc2[nH]1` (stereo not given), for which the Kd in [1] was determined as 120 nM.

Take `Cc1ccc2c(c1)C(Nc1nc3ccccc3[nH]1)CCC2` (stereo not given): the Kd in test [1] is 20 nM.

As for `c1ccc(C2CCCCN2c2nc3ccccc3[nH]2)cc1` (stereo not given), the Kd in test [1] was 750 nM.

`Brc1ccc2c(c1)C(Nc1nc3ccccc3[nH]1)CCC2` (stereo not given): in test [1], the Kd is 11 nM.

Consider `c1ccc2c(c1)c1cc[n+]2CCCCC[n+]2ccc(c3ccccc32)NCCCCCN1`, for which the Kd in test [1] turned out to be 0.43 nM.

For `Clc1cc2c(cc1Cl)C(Nc1nc3ccccc3[nH]1)CCC2` (stereo not given), the Kd in [2] is 60 nM; in test [3], 7.8 nM; in test [1] it was 9.1 nM; in [5], 54 nM; in test [6], 47 nM. Besides, in test [4], the EC50 amounted to 1810 nM.

Turning to `Clc1ccc(CNc2nc3ccccc3[nH]2)cc1Cl`, in test [1], the Kd is 200 nM.

Take `C[N+]1(C)CCc2cc3c(cc2[C@H]1[C@@H]1OC(=O)c2c1ccc1c2OCO1)OCO3`: the IC50 in test [1] was determined as 7000 nM.

Consider `Fc1ccc2c(c1)C(Nc1nc3ccccc3[nH]1)CCC2` (stereo not given), for which, in [1], the Kd is 34 nM.

On to `COc1ccc(C[C@H]2c3cc(OC)c(OC)cc3CC[N+]2(C)C)cc1OC` [LAUDANOSINE METHIODIDE], for which the dissociation constant Kd in [1] came out at 2600 nM.

Turning to `c1ccc2c(c1)CCCCC2Nc1nc2ccccc2[nH]1` (stereo not given), in test [1], the Kd amounted to 590 nM.

Turning to `O=C(Nc1nc2ccccc2[nH]1)c1ccc(Cl)cc1`, in test [1], the Kd was > 10000 nM.

Turning to `c1ccc(CNc2nc3ccccc3[nH]2)cc1`, the Kd in [1] is 2700 nM.

On to `COc1ccc(CC2c3cc(OC)c(OC)cc3CC[N+]2(C)CCC(=O)OCCCCCOC(=O)CC[N+]2(C)CCc3cc(OC)c(OC)cc3C2Cc2ccc(OC)c(OC)c2)cc1OC` (stereo not given) [ATRACURIUM], for which, in test [1], the Kd was determined as 6400 nM.

As to `c1ccc2[nH]c(NC3CCCc4sccc43)nc2c1` (stereo not given), in test [1], the Kd is 540 nM.

Turning to `Cc1cc(C)c2c(c1)C(Nc1nc3ccccc3[nH]1)CCC2` (stereo not given), in [1], the dissociation constant (Kd) came out at 33 nM.

`c1ccc2c(c1)CCN(c1nc3ccccc3[nH]1)C2`: the Kd in test [1] worked out at 14000 nM.

Take `CC1CCc2ccccc2C1Nc1nc2ccccc2[nH]1` (stereo not given): the Kd in test [1] came out at 170 nM.

In the case of `c1ccc2c(c1)CCC[C@@H]2Nc1nc2ccccc2[nH]1`, the Kd in test [1] is 450 nM.

For `Clc1ccc2c(c1)C(Nc1nc3ccccc3[nH]1)CCC2` (stereo not given), the Kd in test [1] came out at 17 nM.

In the case of `c1ccc2c(c1)CCC2Nc1nc2ccccc2[nH]1` (stereo not given), the dissociation constant Kd in test [1] is 790 nM.

For the compound `c1ccc2c(c1)CC(Nc1nc3ccccc3[nH]1)C2`, the dissociation constant (Kd) in test [1] was determined as 1700 nM.

For the compound `CCn1c(=O)[nH]c2ccccc21`, in [7], the result was Active.

Take `c1ccc2c3c(ccc2c1)CCCC3Nc1nc2ccccc2[nH]1` (stereo not given): the Kd in [1] turned out to be 31 nM.

`Clc1ccc(CNc2nc3ccccc3[nH]2)cc1`: the Kd in test [1] was 640 nM.

For `Clc1cccc2c1CCCC2Nc1nc2ccccc2[nH]1` (stereo not given), the Kd in test [1] amounted to 44 nM.

Regarding `c1ccc(CCc2nc3ccccc3[nH]2)cc1`, the Kd in test [1] was > 10000 nM.

Consider `c1ccc2c(c1)CCCC2Nc1nc2ccccc2[nH]1` (stereo not given), for which the Kd in test [1] worked out at 130 nM.

With `c1ccc2c(c1)CCC(Nc1nc3ccccc3[nH]1)C2` (stereo not given), in test [1], the equilibrium dissociation constant (Kd) came out at 2000 nM.

Turning to `CC1CCC(Nc2nc3ccccc3[nH]2)c2ccccc21` (stereo not given), the Kd in test [1] worked out at 32 nM.

On to `c1ccc(-c2ccc3c(c2)C(Nc2nc4ccccc4[nH]2)CCC3)cc1` (stereo not given), for which, in test [1], the Kd was determined as 600 nM.

With `COc1cc2c3cc1Oc1cc(ccc1O)C[C@@H]1c4c(cc(OC)c(O)c4Oc4ccc(cc4)C[C@@H]3N(C)CC2)CC[N+]1(C)C`, in test [1], the Kd is 16000 nM.

With `COc1ccc2c(c1)C(Nc1nc3ccccc3[nH]1)CCC2` (stereo not given), the Kd in [1] is 61 nM.

In the case of `c1ccc2c(c1)SCCC2Nc1nc2ccccc2[nH]1` (stereo not given), the Kd in test [1] amounted to 130 nM.

On to `c1ccc(C2CCCN2c2nc3ccccc3[nH]2)cc1` (stereo not given), for which the Kd in test [1] came to 1600 nM.

In the case of `c1ccc2c(c1)CCC[C@H]2Nc1nc2ccccc2[nH]1`, the inhibition came out at 75% in test [8] and 45% in the test on HEK293. For the same compound, the values for the Kd in test [9], in [1] and in test [10] were 100 nM, 77 nM and 430 nM, respectively. Moreover, the figures for the EC50 in [4] and in [11] were 400 nM and 440 nM, respectively.

On to `Clc1cccc2c1C(Nc1nc3ccccc3[nH]1)CCC2` (stereo not given), for which the dissociation constant (Kd) in [1] amounted to 27 nM.

As to `c1cc2cc(c1)C[n+]1ccc(c3ccccc31)NCc1ccc(cc1)CNc1cc[n+](c3ccccc13)C2`, the Kd in test [1] turned out to be 2.7 nM.

Consider `O=C1Nc2c(ccc(Cl)c2Cl)/C1=N\O`, for which, in test [7], the result was Active.

As for `Cc1cc(NC2CCCCC2)nc(-n2nc(C)cc2C)n1`, the outcome in test [7] was Active.

As to `c1ccc2[nH]c(NC3CCCc4ccncc43)nc2c1` (stereo not given), the Kd in test [1] was 6500 nM.

(Values after ChEMBL document CHEMBL1140213, “Synthesis and structure-activity relationship studies of 2-(N-substituted)-aminobenzimidazoles as potent negative gating modulators ofsmall conductance Ca2+-activated K+ channels” (J Med Chem, 2008).)
